ChEMBL document CHEMBL1926642, “Relevance of the C-5 position to schweinfurthin induced cytotoxicity” (2011)

Tests used:
Type in all cases: functional
A549 [1] = assay: Ratio of GI50 for human A549 cells to GI50 for human SF295 cells after 48 hrs by sulforhodamine B assay
HCT-15 = assay: Cytotoxicity against human HCT15 cells assessed as cell growth at 10 uM after 48 hrs by sulforhodamine B assay relative to control; details: HCT-15, 48 h, read-out: Activity
Outline: (§1)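 Compounds went through the NCI 60 cell-line screen, whose current protocol tests first at a single dose.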

A498 = assay: Cytotoxicity against human A498 cells assessed as cell growth at 10 uM after 48 hrs by sulforhodamine B assay relative to control; details: A498, 48 h, read-out: Activity; outline: as §1
SK-OV-3 = assay: Cytotoxicity against human SKOV3 cells assessed as cell growth at 10 uM after 48 hrs by sulforhodamine B assay relative to control; details: SK-OV-3, 48 h, read-out: Activity; outline: as §1
K562 = assay: Cytotoxicity against human K562 cells assessed as cell growth at 10 uM after 48 hrs by sulforhodamine B assay relative to control; details: K562, 48 h, read-out: Activity; outline: as §1
NCI-H460 = assay: Cytotoxicity against human NCI-H460 cells assessed as cell growth at 10 uM after 48 hrs by sulforhodamine B assay relative to control; details: NCI-H460, 48 h, read-out: Activity; outline: as §1
SW-620 = assay: Cytotoxicity against human SW620 cells assessed as cell growth at 10 uM after 48 hrs by sulforhodamine B assay relative to control; details: SW-620, 48 h, read-out: Activity
HCC 2998 = assay: Cytotoxicity against human HCC2998 cells assessed as cell growth at 10 uM after 48 hrs by sulforhodamine B assay relative to control; details: HCC 2998, 48 h, read-out: Activity; outline: as §1
SK-MEL-28 = assay: Cytotoxicity against human SK-MEL-28 cells assessed as cell growth at 10 uM after 48 hrs by sulforhodamine B assay relative to control; details: SK-MEL-28, 48 h, read-out: Activity; outline: as §1
MOLT-4 = assay: Cytotoxicity against human MOLT4 cells assessed as cell growth at 10 uM after 48 hrs by sulforhodamine B assay relative to control; details: MOLT-4, 48 h, read-out: Activity; outline: as §1
OVCAR-3 = assay: Cytotoxicity against human OVCAR3 cells assessed as cell growth at 10 uM after 48 hrs by sulforhodamine B assay relative to control; details: OVCAR-3, 48 h, read-out: Activity; outline: as §1
NCI/ADR-RES = assay: Cytotoxicity against human NCI/ADR-RES cells assessed as cell growth at 10 uM after 48 hrs by sulforhodamine B assay relative to control; details: read-out: Activity; outline: as §1
NCI-H322M = assay: Cytotoxicity against human NCI-H322M cells assessed as cell growth at 10 uM after 48 hrs by sulforhodamine B assay relative to control; details: read-out: Activity; outline: as §1
T47D = assay: Cytotoxicity against human T47D cells assessed as cell growth at 10 uM after 48 hrs by sulforhodamine B assay relative to control; details: read-out: Activity
UACC-257 = assay: Cytotoxicity against human UACC257 cells assessed as cell growth at 10 uM after 48 hrs by sulforhodamine B assay relative to control; details: UACC-257, 48 h, read-out: Activity
DU-145 = assay: Cytotoxicity against human DU145 cells assessed as cell growth at 10 uM after 48 hrs by sulforhodamine B assay relative to control; details: DU-145, 48 h, read-out: Activity; outline: as §1
M14 = assay: Cytotoxicity against human M14 cells assessed as cell growth at 10 uM after 48 hrs by sulforhodamine B assay relative to control; details: M14, 48 h, read-out: Activity; outline: as §1
IGROV-1 = assay: Cytotoxicity against human IGROV1 cells assessed as cell growth at 10 uM after 48 hrs by sulforhodamine B assay relative to control; details: IGROV-1, 48 h, read-out: Activity; outline: as §1
SNB-75 = assay: Cytotoxicity against human SNB75 cells assessed as cell growth at 10 uM after 48 hrs by sulforhodamine B assay relative to control; details: SNB-75, 48 h, read-out: Activity
SF-295 = assay: Cytotoxicity against human SF295 cells assessed as cell growth at 10 uM after 48 hrs by sulforhodamine B assay relative to control; details: SF-295, 48 h, read-out: Activity; outline: as §1
SN12C = assay: Cytotoxicity against human SN12C cells assessed as cell growth at 10 uM after 48 hrs by sulforhodamine B assay relative to control; details: read-out: Activity; outline: as §1
HCT-116 = assay: Cytotoxicity against human HCT116 cells assessed as cell growth at 10 uM after 48 hrs by sulforhodamine B assay relative to control; details: HCT-116, 48 h, read-out: Activity; outline: as §1
A549 [2] = assay: Cytotoxicity against human A549/ATCC cells assessed as cell growth at 10 uM after 48 hrs by sulforhodamine B assay relative to control; details: A549, 48 h, read-out: Activity; outline: as §1
BT-549 = assay: Cytotoxicity against human BT549 cells assessed as cell growth at 10 uM after 48 hrs by sulforhodamine B assay relative to control; details: BT-549, 48 h, read-out: Activity; outline: as §1
HT-29 = assay: Cytotoxicity against human HT-29 cells assessed as cell growth at 10 uM after 48 hrs by sulforhodamine B assay relative to control; details: HT-29, 48 h, read-out: Activity; outline: as §1
SF-268 = assay: Cytotoxicity against human SF268 cells assessed as cell growth at 10 uM after 48 hrs by sulforhodamine B assay relative to control; details: SF-268, 48 h, read-out: Activity; outline: as §1
[3] = Cytotoxicity against human Hs 578T cells assessed as cell growth at 10 uM after 48 hrs by sulforhodamine B assay relative to control; details: read-out: Activity; outline: as §1
RXF 393 = assay: Cytotoxicity against human RXF393 cells assessed as cell growth at 10 uM after 48 hrs by sulforhodamine B assay relative to control; details: RXF 393, 48 h, read-out: Activity; outline: as §1
MDA-MB-231 = assay: Cytotoxicity against human MDA-MB-231/ATCC cells assessed as cell growth at 10 uM after 48 hrs by sulforhodamine B assay relative to control; details: MDA-MB-231, 48 h, read-out: Activity; outline: as §1
SF-539 = assay: Cytotoxicity against human SF539 cells assessed as cell growth at 10 uM after 48 hrs by sulforhodamine B assay relative to control; details: SF-539, 48 h, read-out: Activity; outline: as §1
NCI-H226 = assay: Cytotoxicity against human NCI-H226 cells assessed as cell growth at 10 uM after 48 hrs by sulforhodamine B assay relative to control; details: NCI-H226, 48 h, read-out: Activity; outline: as §1
MCF7 = assay: Cytotoxicity against human MCF7 cells assessed as cell growth at 10 uM after 48 hrs by sulforhodamine B assay relative to control; details: MCF7, 48 h, read-out: Activity; outline: as §1
SNB-19 = assay: Cytotoxicity against human SNB19 cells assessed as cell growth at 10 uM after 48 hrs by sulforhodamine B assay relative to control; details: SNB-19, 48 h, read-out: Activity; outline: as §1
CCRF-CEM = assay: Cytotoxicity against human CCRF-CEM cells assessed as cell growth at 10 uM after 48 hrs by sulforhodamine B assay relative to control; details: read-out: Activity; outline: as §1

Row | Structure (SMILES) | RatioGI50 (A549 [1]) | growth at 10 µM (HCT-15) | growth at 10 µM (A498) | growth at 10 µM (SK-OV-3) | growth at 10 µM (K562) | growth at 10 µM (NCI-H460) | growth at 10 µM (SW-620) | growth at 10 µM (HCC 2998) | growth at 10 µM (SK-MEL-28) | growth at 10 µM (MOLT-4) | growth at 10 µM (OVCAR-3) | growth at 10 µM (NCI/ADR-RES) | growth at 10 µM (NCI-H322M) | growth at 10 µM (T47D) | growth at 10 µM (UACC-257) | growth at 10 µM (DU-145) | growth at 10 µM (M14) | growth at 10 µM (IGROV-1) | growth at 10 µM (SNB-75) | growth at 10 µM (SF-295) | further results
1 | COc1cc(/C=C/c2cc(O)c3c(c2)C[C@@H]2C(C)(C)[C@H](O)CC[C@@]2(C)O3)cc(O)c1C/C=C(\C)CCC=C(C)C | >30 |  |  |  |  |  |  |  |  |  |  |  |  |  |  |  |  |  |  |  | 
2 | COc1cc(/C=C/c2cc(Br)c3c(c2)C[C@@H]2C(C)(C)[C@H](O)CC[C@@]2(C)O3)cc(O)c1C/C=C(\C)CCC=C(C)C |  | 96.1% | 94.7% | 116% | 79.9% | 108% | 119% | 103% | 106% | 74.1% | 88.2% | 105% | 102% | 109% | 100% | 91.3% | 107% | 63.1% | 91.2% | 109% | growth at 10 µM (SN12C): 101%; growth at 10 µM (HCT-116): 84.5%; growth at 10 µM (A549 [2]): 94.7%; growth at 10 µM (BT-549): 108%; growth at 10 µM (HT-29): 74.5%; growth at 10 µM (SF-268): 88.5%; growth at 10 µM [3]: 64.3%; growth at 10 µM (RXF 393): 80.7%; growth at 10 µM (MDA-MB-231): 96.6%; growth at 10 µM (SF-539): 91.2%; growth at 10 µM (NCI-H226): 117%; growth at 10 µM (MCF7): 102%; growth at 10 µM (SNB-19): 106%; growth at 10 µM (CCRF-CEM): 85.3%
3 | COc1cc(/C=C/c2cc3c(c(OC)c2)O[C@]2(C)CC[C@@H](O)C(C)(C)[C@H]2C3)cc(O)c1C/C=C(\C)CCC=C(C)C | 13 |  |  |  |  |  |  |  |  |  |  |  |  |  |  |  |  |  |  |  | 
4 | COCc1cc(/C=C/c2cc(O)c(C/C=C(\C)CCC=C(C)C)c(OC)c2)cc2c1O[C@]1(C)CC[C@@H](O)C(C)(C)[C@H]1C2 |  | 84.2% | 140% | 145% | 72% | 105% | 129% | 99.3% | 118% | 70.4% | 94.8% | 100% | 167% | 106% | 116% | 105% | 117% | 65.3% | 84.2% | 133% | growth at 10 µM (SN12C): 96.2%; growth at 10 µM (HCT-116): 68.5%; growth at 10 µM (A549 [2]): 104%; growth at 10 µM (BT-549): 193%; growth at 10 µM (HT-29): 47.9%; growth at 10 µM (SF-268): 97.1%; growth at 10 µM [3]: 82.8%; growth at 10 µM (RXF 393): 88%; growth at 10 µM (MDA-MB-231): 81.3%; growth at 10 µM (SF-539): 89.9%; growth at 10 µM (NCI-H226): 120%; growth at 10 µM (MCF7): 103%; growth at 10 µM (SNB-19): 96.4%; growth at 10 µM (CCRF-CEM): 81.9%
